Experimental data as given in ChEMBL document CHEMBL5705886, “GSK1070916, a potent Aurora B/C kinase inhibitor with broad antitumor activity in tissue culture cells and human tumor xenograft models” (Mol Cancer Ther, 2009).
Active and inactive are the calls of the source. No cut-off for these calls is given here.

What was measured:
[1] = system: SW480; assay: Antiproliferative activity against human SW480 cells assessed as inhibition of cell viability measured for 6 to 7 days by cell titer glo assay; assay type: functional, cell-based
In short: (§1)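 Cells seeded in recommended growth medium, held overnight at 37°C in 5% CO2, then exposed to serial dilutions of inhibitor for 6–7 d. A time-zero plate was read with CellTiter-Glo at dosing. Luminescent viability read at the end. No-cell wells subtracted as background, data expressed as percent of DMSO control.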

[2] = system: HT-29; assay: Antiproliferative activity against human HT-29 cells assessed as inhibition of cell viability measured for 6 to 7 days by cell titer glo assay; assay type: functional, cell-based
In short: (§2)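 Cells seeded in recommended growth medium, incubated overnight at 37°C in 5% CO2, then exposed to serial dilutions of inhibitor for 6–7 d. A parallel plate was read with CellTiter-Glo at compound addition as a T=0 value. The luminescent viability readout had no-cell background subtracted and was expressed as % of DMSO control.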

[3] = system: BXPC-3; assay: Antiproliferative activity against human BXPC-3 cells assessed as inhibition of cell viability measured for 6 to 7 days by cell titer glo assay; assay type: functional, cell-based
In short: (§3)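 Tumor lines plated in recommended growth media, overnight at 37°C, 5% CO2, then given serial dilutions; a T=0 plate read with CellTiter-Glo at dosing. After 6–7 d of exposure, viability read by CellTiter-Glo luminescence. No-cell wells subtracted, data expressed as % of DMSO control.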

[4] = system: PANC-1; assay: Antiproliferative activity against human PANC-1 cells assessed as inhibition of cell viability measured for 6 to 7 days by cell titer glo assay; assay type: functional, cell-based; in short: as §1
[5] = system: SK-MEL-2; assay: Antiproliferative activity against human SK-MEL-2 cells assessed as inhibition of cell viability measured for 6 to 7 days by cell titer glo assay; assay type: functional, cell-based; in short: as §1
[6] = system: HEC-1B cell line; assay: Antiproliferative activity against human HEC-1B cell line assessed as inhibition of cell viability measured for 6 to 7 days by cell titer glo assay; assay type: functional, cell-based; in short: as §3
[7] = Antiproliferative activity against human MV-522 cells assessed as inhibition of cell viability measured for 6 to 7 days by cell titer glo assay; assay type: functional, cell-based; conditions: MV522; in short: as §2
[8] = system: MHH-PREB-1; assay: Antiproliferative activity against human MHH-PREB-1 cells assessed as inhibition of cell viability measured for 6 to 7 days by cell titer glo assay; assay type: functional, cell-based; in short: as §2
[9] = system: U-937; assay: Antiproliferative activity against human U-937 cells assessed as inhibition of cell viability measured for 6 to 7 days by cell titer glo assay; assay type: functional, cell-based
[10] = system: SU-DHL-6; assay: Antiproliferative activity against human SU-DHL-6 cells assessed as inhibition of cell viability measured for 6 to 7 days by cell titer glo assay; assay type: functional, cell-based; in short: as §1
[11] = system: HT; assay: Antiproliferative activity against human HT cells assessed as inhibition of cell viability measured for 6 to 7 days by cell titer glo assay; assay type: functional, cell-based; in short: as §2
[12] = system: Farage; assay: Antiproliferative activity against human Farage cells assessed as inhibition of cell viability measured for 6 to 7 days by cell titer glo assay; assay type: functional, cell-based; in short: as §3
[13] = system: MC-CAR; assay: Antiproliferative activity against human MC-CAR cells assessed as inhibition of cell viability measured for 6 to 7 days by cell titer glo assay; assay type: functional, cell-based; in short: as §2
[14] = system: DOHH-2; assay: Antiproliferative activity against human DOHH-2 cells assessed as inhibition of cell viability measured for 6 to 7 days by cell titer glo assay; assay type: functional, cell-based; in short: as §3
[15] = system: RCK8; assay: Antiproliferative activity against human RCK8 cells assessed as inhibition of cell viability measured for 6 to 7 days by cell titer glo assay; assay type: functional, cell-based; in short: as §1
[16] = Antiproliferative activity against human BC-2 cells assessed as inhibition of cell viability measured for 6 to 7 days by cell titer glo assay; assay type: functional, cell-based; in short: as §3
[17] = Antiproliferative activity against human Hs 445 cells assessed as inhibition of cell viability measured for 6 to 7 days by cell titer glo assay; assay type: functional, cell-based; in short: as §2
[18] = system: SEM cells; assay: Antiproliferative activity against human SEM cells assessed as inhibition of cell viability measured for 6 to 7 days by cell titer glo assay; assay type: functional, cell-based; in short: as §1
[19] = system: MV4-11; assay: Antiproliferative activity against human MV4-11 cells assessed as inhibition of cell viability measured for 6 to 7 days by cell titer glo assay; assay type: functional, cell-based; in short: as §2
[20] = Antiproliferative activity against human BDCM cells assessed as inhibition of cell viability measured for 6 to 7 days by cell titer glo assay; assay type: functional, cell-based; in short: as §3
[21] = system: EM-2; assay: Antiproliferative activity against human EM-2 cells assessed as inhibition of cell viability measured for 6 to 7 days by cell titer glo assay; assay type: functional, cell-based; in short: as §3
[22] = system: KU812 cell line; assay: Antiproliferative activity against human KU812 cell line assessed as inhibition of cell viability measured for 6 to 7 days by cell titer glo assay; assay type: functional, cell-based; in short: as §2
[23] = system: MOLT-16; assay: Antiproliferative activity against human MOLT-16 cells assessed as inhibition of cell viability measured for 6 to 7 days by cell titer glo assay; assay type: functional, cell-based; in short: as §2
[24] = Antiproliferative activity against human DND41 cells assessed as inhibition of cell viability measured for 6 to 7 days by cell titer glo assay; assay type: functional, cell-based; in short: as §3
[25] = Antiproliferative activity against human MJ cells assessed as inhibition of cell viability measured for 6 to 7 days by cell titer glo assay; assay type: functional, cell-based; in short: as §2
[26] = system: A549; assay: Effect on cell cycle distribution in human A549 cells assessed as increase in 4N DNA content at 2 to 5000 nM incubated for 24 to 72 hrs by flow cytometry based analysis; assay type: functional; conditions: dose 2-5000 nM, time 24-72 hrs
[27] = system: COLO 205; assay: Induction of apoptosis in human COLO 205 cells assessed as caspase-3 cleavage at 10 nmol/L incubated for 24 hrs by Western blot analysis; assay type: functional, cell-based
[28] = system: K562; assay: Antitumor activity in human K562 cells xenografted in SCID mouse assessed as reduction in tumor growth at 100 mg/kg, ip administered once daily for 5 consecutive days with 2 days off scheduled for 3 cycles measured upto 60 days; assay type: functional, organism-based; conditions: time 60.0 day
[29] = Toxicity in SCID nude mouse xenografted with human HCT-116 cells assessed as drug tolerance at 25 to 100 mg/kg, ip administered once daily for 5 consecutive days with 2 days off scheduled for 3 cycles measured upto 60 days; assay type: organism-based; conditions: in vivo, 1440 h, dose 25-100 mg/kg, time < 60 day
[30] = Toxicity in SCID nude mouse xenografted with human COLO 205 cells assessed as body weight loss at 25 to 100 mg/kg, ip administered once daily for 5 consecutive days with 2 days off scheduled for 2 cycles measured upto 60 days relative to control; assay type: organism-based; conditions: in vivo, 1440 h, dose 25-100 mg/kg, time < 60 day
[31] = Toxicity in SCID nude mouse xenografted with human MCF7 cells assessed as body weight loss at 50 to 100 mg/kg, ip administered once daily for 5 consecutive days with 2 days off scheduled for 3 cycles measured upto 60 days; assay type: organism-based; conditions: in vivo, 1440 h, dose 50-100 mg/kg, time < 60 day
[32] = molecular target: Aurora kinase B (Homo sapiens) (UniProt Q96GD4)
[33] = system: A549; assay: Antitumor activity in human A549 cells xenografted in nude mouse assessed as reduction in tumor growth at 25 to 100 mg/kg, ip administered once daily for 5 consecutive days with 2 days off scheduled for 3 cycles measured upto 60 days; conditions: dose 25-100 mg/kg, time <= 60.0 day
[34] = system: HCT-116; assay: Antitumor activity in human HCT-116 cells xenografted in nude mouse assessed as reduction in tumor growth at 25 to 100 mg/kg, ip administered once daily for 5 consecutive days with 2 days off scheduled for 3 cycles measured upto 60 days; conditions: dose 25-100 mg/kg, time <= 60.0 day

Sequence of Aurora kinase B (Homo sapiens) (Q96GD4 whole entry): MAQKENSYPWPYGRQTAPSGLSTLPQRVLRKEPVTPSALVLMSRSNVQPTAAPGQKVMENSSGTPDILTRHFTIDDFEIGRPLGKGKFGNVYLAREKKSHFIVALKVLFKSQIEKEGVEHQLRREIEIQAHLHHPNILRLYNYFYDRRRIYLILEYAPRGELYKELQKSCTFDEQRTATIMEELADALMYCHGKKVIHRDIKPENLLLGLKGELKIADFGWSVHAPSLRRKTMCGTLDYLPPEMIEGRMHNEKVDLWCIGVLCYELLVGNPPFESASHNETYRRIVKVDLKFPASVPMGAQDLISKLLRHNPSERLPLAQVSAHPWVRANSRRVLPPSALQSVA

With CCn1cc(-c2ccnc3[nH]c(-c4cccc(CN(C)C)c4)cc23)c(-c2ccc(NC(=O)N(C)C)cc2)n1 [GSK-1070916] the EC50 [1] was 3 nM, the EC50 [2] was 10 nM and the EC50 [3] was 3 nM. It also gave an EC50 [4] of 13 nM, an EC50 [5] of 2 nM and an EC50 [6] of 4 nM. It also gave an EC50 [7] of 13 nM, an EC50 [8] of 4 nM and an EC50 [9] of 5 nM. The EC50 [10] was 6 nM, the EC50 [11] was 7 nM and the EC50 [12] was 7 nM. It also gave an EC50 [13] of 9 nM, an EC50 [14] of 14 nM and an EC50 [15] of 38 nM. For the same compound, the EC50 [16] was 75 nM, the EC50 [17] was 5 nM and the EC50 [18] was 3 nM. It also gave an EC50 [19] of 7 nM, an EC50 [20] of 26 nM and an EC50 [21] of 4 nM. It also gave an EC50 [22] of 8 nM, an EC50 [23] of 3 nM and an EC50 [24] of 787 nM. For the same compound, the EC50 [25] was 7 nM, the Activity [26] was “Active” and the Activity [27] was “Active”. For the same compound, the Activity [28] was “Active”, the Activity [29] was “Non-Toxic” and the Activity [30] was less than 15%. The Activity [31] was “Toxic”, the T1/2 [32] was greater than 8 h and the Activity [33] was “Active”. For the same compound, the Activity [34] was “Active”.
